Test results published in ChEMBL document CHEMBL1158356, “Synthesis, anti-tuberculosis activity and 3D-QSAR study of amino acid conjugates of 4-(adamantan-1-yl) group containing quinolines” (Eur J Med Chem, 2009).
Converted amounts (≈) assume the structure as drawn.

Test system: Mycobacterium tuberculosis
Experiment: Antimycobacterial activity against rifampicin/isoniazid-susceptible Mycobacterium tuberculosis H37Rv ATCC 27294 at 6.25 ug/ml after 5 days by microplate alamar blue assay
Assay type: functional
Settings: H37Rv ATCC 27294, 120 h
Procedure, shortened: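 M. tuberculosis H37Rv (ATCC 27294, rifampicin- and isoniazid-susceptible) screened by Microplate Alamar Blue Assay at a single concentration of 6.25; read-out is % growth inhibition. Compounds showing fluorescence were instead tested in the BACTEC 460 radiometric system.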

Question: NNC(=O)[C@H](Cc1c[nH]cn1)NC(=O)c1cc(C23CC4CC(CC(C4)C2)C3)c2ccccc2n1 was tested. Which inhibition at 6.25 µg/mL did it give?
Answer: 99%

Question: How did the inhibition at 6.25 µg/mL turn out when NNC(=O)CNC(=O)c1cc(C23CC4CC(CC(C4)C2)C3)c2ccccc2n1 was run?
Answer: 70%

Question: CCC(C)[C@H](N)C(=O)NNC(=O)c1cc(C23CC4CC(CC(C4)C2)C3)c2ccccc2n1 (some centres undefined) was tested. Which inhibition at 6.25 µg/mL did it give?
Answer: 75%

Question: NNC(=O)[C@H](CCC(N)=O)NC(=O)c1cc(C23CC4CC(CC(C4)C2)C3)c2ccccc2n1 was tested. Which inhibition at 6.25 µg/mL did it give?
Answer: 50%

Question: For NCCC[C@H](NC(=O)c1cc(C23CC4CC(CC(C4)C2)C3)c2ccccc2n1)C(=O)NN, which inhibition at 6.25 µg/mL is on record?
Answer: 48%

Question: How did the inhibition at 6.25 µg/mL turn out when CC(C)(C)OC(=O)NCC(=O)NNC(=O)c1cc(C23CC4CC(CC(C4)C2)C3)c2ccccc2n1 was run?
Answer: 60%

Question: For CC(C)C[C@H](N)C(=O)NNC(=O)c1cc(C23CC4CC(CC(C4)C2)C3)c2ccccc2n1, which inhibition at 6.25 µg/mL is on record?
Answer: 75%

Question: N[C@@H](Cc1ccc(O)cc1)C(=O)NNC(=O)c1cc(C23CC4CC(CC(C4)C2)C3)c2ccccc2n1 was tested. Which inhibition at 6.25 µg/mL did it give?
Answer: 48%

Question: How did the inhibition at 6.25 µg/mL turn out when CC[C@H](C)[C@H](NC(=O)c1cc(C23CC4CC(CC(C4)C2)C3)c2ccccc2n1)C(=O)OC was run?
Answer: 90%

Question: Which inhibition at 6.25 µg/mL does the source give for N[C@@H](Cc1ccccc1)C(=O)NNC(=O)c1cc(C23CC4CC(CC(C4)C2)C3)c2ccccc2n1 here?
Answer: 81%

Question: COC(=O)[C@H](Cc1c[nH]c2ccccc12)NC(=O)c1cc(C23CC4CC(CC(C4)C2)C3)c2ccccc2n1 was tested. Which inhibition at 6.25 µg/mL did it give?
Answer: 75%

Question: CC(C)(C)OC(=O)N[C@@H](CCC(N)=O)C(=O)NNC(=O)c1cc(C23CC4CC(CC(C4)C2)C3)c2ccccc2n1 was tested. Which inhibition at 6.25 µg/mL did it give?
Answer: 51%

Question: With COC(=O)[C@H](CC(C)C)NC(=O)c1cc(C23CC4CC(CC(C4)C2)C3)c2ccccc2n1 as the compound, how does the inhibition at 6.25 µg/mL read?
Answer: 83%

Question: With C[C@H](NC(=O)c1cc(C23CC4CC(CC(C4)C2)C3)c2ccccc2n1)C(=O)NN as the compound, how does the inhibition at 6.25 µg/mL read?
Answer: 82%

Question: With C[C@H](N)C(=O)NNC(=O)c1cc(C23CC4CC(CC(C4)C2)C3)c2ccccc2n1 as the compound, how does the inhibition at 6.25 µg/mL read?
Answer: 41%

Question: How did the inhibition at 6.25 µg/mL turn out when COC(=O)[C@H](CCSC)NC(=O)c1cc(C23CC4CC(CC(C4)C2)C3)c2ccccc2n1 was run?
Answer: 86%

Question: Which inhibition at 6.25 µg/mL does the source give for CSCC[C@H](N)C(=O)NNC(=O)c1cc(C23CC4CC(CC(C4)C2)C3)c2ccccc2n1 here?
Answer: 59%

Question: For NNC(=O)[C@H](Cc1ccc(O)cc1)NC(=O)c1cc(C23CC4CC(CC(C4)C2)C3)c2ccccc2n1, which inhibition at 6.25 µg/mL is on record?
Answer: 44%

Question: Which inhibition at 6.25 µg/mL does the source give for CSCC[C@H](NC(=O)c1cc(C23CC4CC(CC(C4)C2)C3)c2ccccc2n1)C(=O)NN here?
Answer: 68%

Question: How did the inhibition at 6.25 µg/mL turn out when COC(=O)[C@H](C)NC(=O)c1cc(C23CC4CC(CC(C4)C2)C3)c2ccccc2n1 was run?
Answer: 73%

Test system: Mycobacterium tuberculosis
Experiment: Antimycobacterial activity against rifampicin/isoniazid-susceptible Mycobacterium tuberculosis H37Rv ATCC 27294 at 3.125 ug/ml by BACTEC 460 radiometric method
Assay type: functional
Settings: not given
Procedure, shortened: (§1)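 Radiometric BACTEC 460 growth test on H37Rv (ATCC 27294). Compounds reaching at least 90% inhibition at 6.25 were retested at the lower concentrations 3.125 and 1.0, with % inhibition recorded. […] Isoniazid served as the reference standard.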

Question: Which inhibition at 3.125 µg/mL does the source give for CC(C)(C)OC(=O)N[C@@H](Cc1c[nH]c2ccccc12)C(=O)NNC(=O)c1cc(C23CC4CC(CC(C4)C2)C3)c2ccccc2n1 here?
Answer: 99%

Question: Which inhibition at 3.125 µg/mL does the source give for CC(C)(C)OC(=O)N[C@@H](Cc1c[nH]cn1)C(=O)NNC(=O)c1cc(C23CC4CC(CC(C4)C2)C3)c2ccccc2n1 here?
Answer: 99%

Question: With COC(=O)[C@H](CCCNC(=N)N)NC(=O)c1cc(C23CC4CC(CC(C4)C2)C3)c2ccccc2n1 as the compound, how does the inhibition at 3.125 µg/mL read?
Answer: 99%

Question: Which inhibition at 3.125 µg/mL does the source give for COC(=O)[C@H](Cc1c[nH]cn1)NC(=O)c1cc(C23CC4CC(CC(C4)C2)C3)c2ccccc2n1 here?
Answer: 99%

Question: How did the inhibition at 3.125 µg/mL turn out when CC(C)(C)OC(=O)N[C@@H](CCCNC(=N)N)C(=O)NNC(=O)c1cc(C23CC4CC(CC(C4)C2)C3)c2ccccc2n1 was run?
Answer: 99%

Test system: Mycobacterium tuberculosis
Experiment: Antimycobacterial activity against rifampicin/isoniazid-susceptible Mycobacterium tuberculosis H37Rv ATCC 27294 at 1 ug/ml by BACTEC 460 radiometric method
Assay type: functional
Settings: not given
Procedure, shortened: as §1

Question: How did the inhibition at 1 µg/mL turn out when N=C(N)NCCC[C@H](NC(=O)c1cc(C23CC4CC(CC(C4)C2)C3)c2ccccc2n1)C(=O)NN was run?
Answer: 99%

Test system: Mycobacterium tuberculosis
Experiment: Antimycobacterial activity against rifampicin/isoniazid-susceptible Mycobacterium tuberculosis H37Rv ATCC 27294 by BACTEC 460 radiometric method
Assay type: functional, organism-based
Settings: not given
Procedure, shortened: as §1

Question: With N=C(N)NCCC[C@H](NC(=O)c1cc(C23CC4CC(CC(C4)C2)C3)c2ccccc2n1)C(=O)NN as the compound, how does the IC50 read?
Answer: 0.0214 µM

Question: CC(C)(C)OC(=O)N[C@@H](Cc1c[nH]c2ccccc12)C(=O)NNC(=O)c1cc(C23CC4CC(CC(C4)C2)C3)c2ccccc2n1 was tested. Which IC50 did it give?
Answer: 0.0513 µM

Question: CC(C)(C)OC(=O)N[C@@H](Cc1c[nH]cn1)C(=O)NNC(=O)c1cc(C23CC4CC(CC(C4)C2)C3)c2ccccc2n1 was tested. Which IC50 did it give?
Answer: 0.0562 µM

Question: How did the IC50 turn out when COC(=O)[C@H](CCCNC(=N)N)NC(=O)c1cc(C23CC4CC(CC(C4)C2)C3)c2ccccc2n1 was run?
Answer: 0.135 µM

Question: COC(=O)[C@H](Cc1c[nH]cn1)NC(=O)c1cc(C23CC4CC(CC(C4)C2)C3)c2ccccc2n1 was tested. Which IC50 did it give?
Answer: 0.0692 µM

Question: CC(C)(C)OC(=O)N[C@@H](CCCNC(=N)N)C(=O)NNC(=O)c1cc(C23CC4CC(CC(C4)C2)C3)c2ccccc2n1 was tested. Which IC50 did it give?
Answer: 0.055 µM

Question: NNC(=O)[C@H](Cc1c[nH]cn1)NC(=O)c1cc(C23CC4CC(CC(C4)C2)C3)c2ccccc2n1 was tested. Which IC50 did it give?
Answer: 0.138 µM

Question: How did the IC50 turn out when NNC(=O)CNC(=O)c1cc(C23CC4CC(CC(C4)C2)C3)c2ccccc2n1 was run?
Answer: 7.08 µM

Question: Which IC50 does the source give for CCC(C)[C@H](N)C(=O)NNC(=O)c1cc(C23CC4CC(CC(C4)C2)C3)c2ccccc2n1 (some centres undefined) here?
Answer: 4.79 µM

Question: How did the IC50 turn out when NNC(=O)[C@H](CCC(N)=O)NC(=O)c1cc(C23CC4CC(CC(C4)C2)C3)c2ccccc2n1 was run?
Answer: 14.1 µM

Question: With NCCC[C@H](NC(=O)c1cc(C23CC4CC(CC(C4)C2)C3)c2ccccc2n1)C(=O)NN as the compound, how does the IC50 read?
Answer: 12.3 µM

Question: For CC(C)(C)OC(=O)NCC(=O)NNC(=O)c1cc(C23CC4CC(CC(C4)C2)C3)c2ccccc2n1, which IC50 is on record?
Answer: 8.71 µM

Question: CC(C)C[C@H](N)C(=O)NNC(=O)c1cc(C23CC4CC(CC(C4)C2)C3)c2ccccc2n1 was tested. Which IC50 did it give?
Answer: 4.79 µM

Question: For N[C@@H](Cc1ccc(O)cc1)C(=O)NNC(=O)c1cc(C23CC4CC(CC(C4)C2)C3)c2ccccc2n1, which IC50 is on record?
Answer: 13.8 µM

Question: Which IC50 does the source give for CC[C@H](C)[C@H](NC(=O)c1cc(C23CC4CC(CC(C4)C2)C3)c2ccccc2n1)C(=O)OC here?
Answer: 1.62 µM

Question: Which IC50 does the source give for N[C@@H](Cc1ccccc1)C(=O)NNC(=O)c1cc(C23CC4CC(CC(C4)C2)C3)c2ccccc2n1 here?
Answer: 3.16 µM

Question: COC(=O)[C@H](Cc1c[nH]c2ccccc12)NC(=O)c1cc(C23CC4CC(CC(C4)C2)C3)c2ccccc2n1 was tested. Which IC50 did it give?
Answer: 4.17 µM

Question: For CC(C)(C)OC(=O)N[C@@H](CCC(N)=O)C(=O)NNC(=O)c1cc(C23CC4CC(CC(C4)C2)C3)c2ccccc2n1, which IC50 is on record?
Answer: 11 µM

Question: With COC(=O)[C@H](CC(C)C)NC(=O)c1cc(C23CC4CC(CC(C4)C2)C3)c2ccccc2n1 as the compound, how does the IC50 read?
Answer: 2.95 µM

Question: C[C@H](NC(=O)c1cc(C23CC4CC(CC(C4)C2)C3)c2ccccc2n1)C(=O)NN was tested. Which IC50 did it give?
Answer: 3.55 µM

Question: C[C@H](N)C(=O)NNC(=O)c1cc(C23CC4CC(CC(C4)C2)C3)c2ccccc2n1 was tested. Which IC50 did it give?
Answer: 22.9 µM

Question: Which IC50 does the source give for COC(=O)[C@H](CCSC)NC(=O)c1cc(C23CC4CC(CC(C4)C2)C3)c2ccccc2n1 here?
Answer: 2.29 µM

Question: CSCC[C@H](N)C(=O)NNC(=O)c1cc(C23CC4CC(CC(C4)C2)C3)c2ccccc2n1 was tested. Which IC50 did it give?
Answer: 9.55 µM

Question: With NNC(=O)[C@H](Cc1ccc(O)cc1)NC(=O)c1cc(C23CC4CC(CC(C4)C2)C3)c2ccccc2n1 as the compound, how does the IC50 read?
Answer: 16.6 µM

Question: With CSCC[C@H](NC(=O)c1cc(C23CC4CC(CC(C4)C2)C3)c2ccccc2n1)C(=O)NN as the compound, how does the IC50 read?
Answer: 6.61 µM

Question: Which IC50 does the source give for COC(=O)[C@H](C)NC(=O)c1cc(C23CC4CC(CC(C4)C2)C3)c2ccccc2n1 here?
Answer: 5.89 µM

Question: Which MIC99 does the source give for NNC(=O)c1ccncc1 [ISONIAZID] here?
Answer: 1 µg/mL (≈ 7.29 µM)

Test system: Vero
Experiment: Cytotoxicity against african green monkey Vero cells up to 50 ug/ml
Assay type: cell-based
Settings: chlorocebus sabaeus

Question: N=C(N)NCCC[C@H](NC(=O)c1cc(C23CC4CC(CC(C4)C2)C3)c2ccccc2n1)C(=O)NN was tested. Which Activity did it give?
Answer: Non-toxic

Question: CC(C)(C)OC(=O)N[C@@H](Cc1c[nH]c2ccccc12)C(=O)NNC(=O)c1cc(C23CC4CC(CC(C4)C2)C3)c2ccccc2n1 was tested. Which Activity did it give?
Answer: Non-toxic

Question: With CC(C)(C)OC(=O)N[C@@H](Cc1c[nH]cn1)C(=O)NNC(=O)c1cc(C23CC4CC(CC(C4)C2)C3)c2ccccc2n1 as the compound, how does the Activity read?
Answer: Non-toxic

Question: For COC(=O)[C@H](CCCNC(=N)N)NC(=O)c1cc(C23CC4CC(CC(C4)C2)C3)c2ccccc2n1, which Activity is on record?
Answer: Non-toxic

Question: How did the Activity turn out when COC(=O)[C@H](Cc1c[nH]cn1)NC(=O)c1cc(C23CC4CC(CC(C4)C2)C3)c2ccccc2n1 was run?
Answer: Non-toxic

Question: Which Activity does the source give for CC(C)(C)OC(=O)N[C@@H](CCCNC(=N)N)C(=O)NNC(=O)c1cc(C23CC4CC(CC(C4)C2)C3)c2ccccc2n1 here?
Answer: Non-toxic
